Screening data: PubChem BioAssay, several laboratories
PostGolgi ctrl: yeast control strain growth, post-Golgi counter-screen; AID 738; inhibition, % at 10 µM; 5% of 98,000 active; efflux-deficient yeast background strain, growth absorbance A615, 16 h
tolC growth inh: E. coli tolC mutant growth inhibition | E. coli BW25113 tolC mutant growth, OD615 | growth inhibition, % at 10 µM (by protocol) | 2.2% of 65,000 active;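 active = growth inhibition at or above a cutoff equal to the mean over every tested compound plus 3 SD, cut at about 60% in these data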;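 note: growth measured after 20 h incubation at 37 °C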
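Assay system: tolC-deleted E. coli BW25113. Medium: kanamycin-containing LB broth (50 µg/mL). Dosing: 10 µM final, single dose. Timing: bacterial growth with compound for 20 h at 37 °C. Detection: A615 absorbance measurement. Read-out basis: growth inhibition in percent.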
E coli WT exp: blocks growth of wild type E. coli BW25113; OD600 absorbance; 0.15% of 98,000 active; growth inhibition, % at 100 µM; AID 710;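 active = growth inhibition above about 50% at one test dose, limit read from the data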;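 note: growth measured after 20 h incubation at 37 °C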
Cav32 inh: inhibitors of human Cav3.2 T-type calcium channel. B-score at 10 µM. 4% of 100,000 active. O95180. Cav3.2-expressing cells, Fluo-4 calcium fluorescence FDSS; active compounds read low;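 active = single-dose well whose peak fluorescence ratio is a statistical outlier from its plate by either plate-standardised score or position-corrected B-score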
PostGolgi yeast: growth inhibition of a yeast mutant, post-Golgi transport screen; post-Golgi transport phenotypic cell assay; AID 739; inhibition, % at 10 µM; 0.9% of 98,000 active;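 note: yeast cells grown in 1536-well plates; yeast grown about 18 h at 30C before absorbance read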
Each line names hits and unclear results; the compound was inactive in the other large screens. Most compounds without a hit are left out; they make up all but 8.4% or so of the library. Cut-off read from the data, not from the text of the source, unless noted: active = inhibition above about 30%; inactive = the rest.

Cc1ccc(S(=O)(=O)Nc2cccnc2)cc1	none (no result: tolC growth inh)
Cc1[nH]n(-c2ccccc2)c(=O)c1S(=O)(=O)c1ccccc1	none
Cc1nnc(SCCN2C(=O)c3ccccc3C2=O)nc1C	none (no result: PostGolgi ctrl, tolC growth inh, E coli WT exp, PostGolgi yeast)
COCCn1c(-c2ccccc2F)n[nH]c1=S	none
COc1cc(-c2c(C#N)c(N)nc3c2c(C)nn3-c2ccc(C)c(C)c2)cc(OC)c1OC	Cav32 inh -4.8
CC(C)(C)C(=O)/C=C(N)/C=C/c1ccccc1	PostGolgi ctrl 33
CC(C)(C)OC(=O)N1CCC2(CC1)Oc1ccc(F)cc1C(=O)C21CC(c2ccccc2)=NO1 (stereo not drawn)	none (no result: PostGolgi ctrl, tolC growth inh, E coli WT exp, PostGolgi yeast)
O=[N+]([O-])c1cc(/C=N/OCc2c(Cl)cccc2Cl)ccc1N1CCOCC1	none (no result: tolC growth inh)
CC(=O)N(C)c1ccc(OCC(O)Cn2c3ccc(Cl)cc3c3cc(Cl)ccc32)cc1 (stereo not drawn)	PostGolgi ctrl 57, PostGolgi yeast 73 (no result: tolC growth inh)
CCc1nnc(NC(=O)c2ccc(S(=O)(=O)N(CC(C)C)CC(C)C)cc2)o1	tolC growth inh 99
CCC(CO)NCc1ccc2c(c1)n(C)c(=O)n2C (stereo not drawn)	none
COc1cccc(NC(=O)c2cccc(OC)c2OC)c1	PostGolgi ctrl 48.1
CC(SC1CCCC1)C(=O)NC(C)(C#N)C(C)C (stereo not drawn)	PostGolgi ctrl 31
O=C(CSc1nnc(-c2cccc(S(=O)(=O)N3CCCCC3)c2)o1)NCCC1=CCCCC1	none
CCn1c(SCC(=O)NCc2ccccc2)nc2ccccc2c1=O	none
Nc1nnc(Cc2ccc(Cl)c(Cl)c2)s1	none
COc1ccc(S(=O)(=O)NCc2cccs2)cc1	none (no result: tolC growth inh)
Cc1ccc(Cl)cc1N1CCN(CC(=O)Nc2ccc3[nH]c(=O)[nH]c3c2)CC1	none
N#CCSc1nc2c(c(=O)n1Cc1ccco1)C1(CCCC1)Cc1ccccc1-2	Cav32 inh -6.2 (no result: PostGolgi ctrl, E coli WT exp, PostGolgi yeast)
COc1ccc(CNC(=O)CN(Cc2ccccc2)S(=O)(=O)c2ccc(Cl)cc2)cc1	none (no result: tolC growth inh)
COc1ccc(NC(=O)COn2nnc3ccc(Cl)cc32)cc1OC	none
CCN(CC)c1ccc2cc(C(N)=O)c(=O)oc2c1	none (no result: PostGolgi ctrl, tolC growth inh, E coli WT exp, PostGolgi yeast)
CCCCn1c(=O)c2ccccc2c2ccccc2c1=O	none
C=C(C)COc1ccc(-c2[nH]ncc2Oc2ccccc2OC)c(O)c1	tolC growth inh 100
Cn1c(CN2CCCC2)nc2cc(NC(=O)COc3ccc(Cl)cc3)ccc21	PostGolgi ctrl 33
CC1(C)N([O-])C2=C(c3ccccc3C2=O)[N+](=O)C1(C)C	none (no result: tolC growth inh)
CCOc1ccc2nc(N3CCC(C(=O)N4CCN(c5ncccn5)CC4)CC3)sc2c1	none (no result: PostGolgi ctrl, E coli WT exp, PostGolgi yeast)
Cc1cccc(N(CC(O)CON=C2c3ccccc3-c3ccccc32)S(C)(=O)=O)c1 (stereo not drawn)	PostGolgi ctrl 40.5 (no result: tolC growth inh)
COc1ccc(CC(=O)c2ccc(O)cc2O)cc1	none (no result: PostGolgi ctrl, tolC growth inh, E coli WT exp, PostGolgi yeast)
O=C(Nc1nnc(-c2ccc3c(c2)CCCC3)o1)c1ccc(Cl)cc1Cl	Cav32 inh -3.2, PostGolgi yeast 85 (no result: tolC growth inh)
O=C(CCSc1ccccc1)Nc1ccc(S(=O)(=O)N2CCOCC2)cc1	none
Cc1ccc(-c2nnn(CC(=O)N(Cc3ccco3)C(C(=O)NC(C)(C)C)c3cccs3)n2)o1 (stereo not drawn)	tolC growth inh 74.5, Cav32 inh -6.33
CCC(=O)Nc1ccc(C(=O)CSc2nc3ccccc3cc2CC)cc1	none (no result: tolC growth inh)
COC(=O)NCC1(C)CC(NC(=O)OC)CC(C)(C)C1 (stereo not drawn)	none (no result: Cav32 inh)
C=CCn1c(N)c(C(=O)Nc2cccc(C)c2)c2nc3ccccc3nc21	PostGolgi ctrl 35 (no result: tolC growth inh)
Cc1ccccc1CS(=O)(=O)c1cnc2ccccc2n1	none (no result: tolC growth inh)
c1csc(C(c2nnnn2C2CCCC2)N2CCCC3(CCCCC3)C2)c1 (stereo not drawn)	Cav32 inh -5.7 (no result: tolC growth inh)
CCn1c2ccccc2c2nnc(SCc3ccc(C(=O)OC)o3)nc21	PostGolgi ctrl 42.1
COc1ccc(C(=O)N2CCN(c3ccc(C)cc3C)CC2)cc1OC	none
O=C(NC1CCCCC1)N1CCCc2ccccc21	none
CCOCC(O)CS(=O)(=O)c1ccccn1 (stereo not drawn)	PostGolgi ctrl 35.2
COc1ccc(C2NC(=O)NC(c3ccccc3)=C2c2nc3ccccc3s2)cc1 (stereo not drawn)	Cav32 inh -5.8 (no result: tolC growth inh)
Cc1ccc(-n2nc3c(c2NC(=O)c2ccccc2Br)CS(=O)C3)cc1 (stereo not drawn)	none
O=C(Nc1cccnc1)c1ccc2c(c1)C(=O)N(Cc1cccnc1)C2=O	PostGolgi ctrl 30
O=C(NC1CCN(C(=O)N2c3ccccc3Sc3ccccc32)CC1)c1ccccc1Cl	PostGolgi ctrl 43 (no result: tolC growth inh)
Cc1ccc(C)c2[nH]c(=O)c(CN(Cc3ccco3)C(=O)Nc3ccccc3)cc12	PostGolgi ctrl 41.8, Cav32 inh -5.97
C=C(C)COc1ccc(-c2[nH]ncc2-c2ccccc2OC)c(O)c1	PostGolgi ctrl 52, PostGolgi yeast 54
COc1cc(C)c(S(=O)(=O)n2ccc(C)n2)cc1C	none
O=C(Nc1ccc2c(c1)OCCO2)C1CCN(C(=O)c2ccc(Br)cc2)CC1	none
O=C(Nc1cccc(F)c1)C1CCN(C(=O)c2ccc(Br)cc2)CC1	Cav32 inh -4.3 (no result: tolC growth inh)
CC(c1ccc(Cl)cc1)n1c(-c2ccc3ccccc3n2)n[nH]c1=S (stereo not drawn)	PostGolgi ctrl 55 (no result: tolC growth inh)
Cc1ccc(-c2nnn(CC(=O)N(c3ccc(F)cc3)C(C(=O)NC(C)(C)C)c3ccco3)n2)o1 (stereo not drawn)	none (no result: PostGolgi ctrl, tolC growth inh, E coli WT exp, PostGolgi yeast)
FC(F)(F)c1cc(-c2ccco2)nc(NCc2cccnc2)n1	none (no result: Cav32 inh)
NC(=O)C1CCCN(S(=O)(=O)c2ccc(Br)cc2)C1 (stereo not drawn)	none (no result: Cav32 inh)
CC(NC(=O)c1ccc(CS(=O)(=O)c2cccc(C(F)(F)F)c2)o1)c1ccc2c(c1)OCCO2 (stereo not drawn)	PostGolgi yeast 37 (no result: tolC growth inh)
Nc1ccc(C(=O)N/N=C2\CCCc3c2[nH]c2ccccc32)cc1	PostGolgi ctrl 44 (no result: tolC growth inh)
O=C(NCc1ccccc1)C(=O)NCC1OCCN1S(=O)(=O)c1ccc2c(c1)OCCO2 (stereo not drawn)	none (no result: PostGolgi ctrl, tolC growth inh, E coli WT exp, PostGolgi yeast)
CCCn1c(=O)c(C(=O)Nc2ccccc2C(=O)OCC)c(O)c2ccccc21	none
C/C(=C\C(=O)OCCCCCCCCC(=O)O)C[C@@H]1OC[C@H](C[C@@H]2O[C@H]2[C@@H](C)[C@H](C)O)[C@@H](O)[C@H]1O	none (no result: PostGolgi ctrl, tolC growth inh, E coli WT exp, PostGolgi yeast)
CC(=O)NCC(=O)OCC(=O)c1ccc(C)c(C)c1	none
O=C(Nc1ncnc2sc3c(c12)CCCCC3)c1ccccc1	PostGolgi ctrl 33, PostGolgi yeast 48 (no result: tolC growth inh)
O=C1C(C=NCCCN2CCCC2=O)=C(O)c2ccccc21	none
O=[N+]([O-])/C=C/c1cn(Cc2ccccc2)c2ccccc12	PostGolgi ctrl 43.0 (no result: tolC growth inh)
COC(=O)C1CC(O)CN1C(=O)c1ccco1 (stereo not drawn)	PostGolgi ctrl 34 (no result: tolC growth inh)
CCCCOc1ccc(S(=O)(=O)Nc2cccnc2)cc1	PostGolgi yeast 32
CCc1cc2c(=O)c(-c3nc4ccccc4[nH]3)coc2cc1OC(=O)N1CCOCC1	PostGolgi yeast 31 (no result: Cav32 inh)
